Activity calls are given as the source filed them. The rule behind the calls is not given here.
What was measured:
[1] = system: Cryptococcus gattii species complex; assay: Antifungal activity against Cryptococcus gattii L27/01 assessed as reduction in ergosterol content at MIC after 24 hrs by spectrophotometric analysis; format: functional, organism-based; settings: Cryptococcus bacillisporus
Outline: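 Pellet washed and weighed, then saponified in 25% ethanolic KOH at 85°C for 1 h. Extracted with water and n-heptane, read at 282 and 230 nm. Ergosterol taken from a standard curve and expressed as % of growth control.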

[2] = Selectivity index, ratio of IC50 for African green monkey Vero cells to MIC for Cryptococcus gattii ATCC 24065; format: toxicity, cell-based
[3] = system: Cryptococcus bacillisporus; assay: Ratio of compound MIC for Cryptococcus gattii ATCC 32608 in presence of fluconazole to compound MIC for Cryptococcus gattii ATCC 32608 in absence of fluconazole by checkerboard microtiter test; format: functional
Outline: (§1)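 Checkerboard microdilution: eight two-fold dilutions of test compound (0.11 to 15.6 µM) crossed with amphotericin B (0.025 to 3.9 µM, in DMSO) or fluconazole (0.48 to 62.5 µM, in water). Inoculum per CLSI M27-A3 in RPMI-MOPS pH 7.0, 1-5 x10^3 cells/mL. Growth 48 to 72 h. Effective MIC is the combination concentration giving complete inhibition. FICs derived from MICs in combination versus alone.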

Cryptococcus neoformans [4] = assay: Antifungal activity against Cryptococcus neoformans LMM820 assessed as reduction in cell viability at 3.9 uM after 6 to 72 hrs by MTT assay; format: functional
Cryptococcus neoformans [5] = assay: Ratio of compound MIC for Cryptococcus neoformans ATCC 62066 in presence of amphotericin B to compound MIC for Cryptococcus neoformans ATCC 62066 in absence of amphotericin B by checkerboard microtiter test; format: functional; outline: as §1
[6] = system: Cryptococcus bacillisporus; assay: Ratio of compound MIC for Cryptococcus gattii ATCC 32608 in presence of amphotericin B to compound MIC for Cryptococcus gattii ATCC 32608 in absence of amphotericin B by checkerboard microtiter test; format: functional; outline: as §1
Cryptococcus gattii = assay: Ratio of compound MIC for Cryptococcus gattii ATCC 24065 in presence of amphotericin B to compound MIC for Cryptococcus gattii ATCC 24065 in absence of amphotericin B by checkerboard microtiter test
[7] = system: Cryptococcus gattii species complex; assay: Ratio of compound MIC for Cryptococcus gattii 1913ER in presence of fluconazole to compound MIC for Cryptococcus gattii 1913ER in absence of fluconazole by checkerboard microtiter test; format: functional, Cryptococcus bacillisporus; outline: as §1
Cryptococcus neoformans [8] = assay: Antifungal activity against Cryptococcus neoformans VM-MCMMPI assessed as reduction in cell viability at 3.9 uM after 6 to 72 hrs by MTT assay; format: functional
[9] = system: Cryptococcus gattii species complex; assay: Ratio of compound MIC for Cryptococcus gattii L28/02 in presence of amphotericin B to compound MIC for Cryptococcus gattii L28/02 in absence of amphotericin B by checkerboard microtiter test; format: functional, Cryptococcus bacillisporus; outline: as §1
[10] = system: Cryptococcus gattii species complex; assay: Ratio of compound MIC for Cryptococcus gattii LMM818 in presence of fluconazole to compound MIC for Cryptococcus gattii LMM818 in absence of fluconazole by checkerboard microtiter test; format: functional, Cryptococcus bacillisporus; outline: as §1
[11] = system: Cryptococcus gattii species complex; assay: Ratio of compound MIC for Cryptococcus gattii 23/10993 in presence of fluconazole to compound MIC for Cryptococcus gattii 23/10993 in absence of fluconazole by checkerboard microtiter test; format: functional, Cryptococcus bacillisporus; outline: as §1
[12] = system: Cryptococcus gattii species complex; assay: Ratio of compound MIC for Cryptococcus gattii 196L/03 in presence of fluconazole to compound MIC for Cryptococcus gattii 196L/03 in absence of fluconazole by checkerboard microtiter test; format: functional, Cryptococcus bacillisporus; outline: as §1
Cryptococcus neoformans [13] = assay: Ratio of compound MIC for Cryptococcus neoformans ATCC 28957 in presence of amphotericin B to compound MIC for Cryptococcus neoformans ATCC 28957 in absence of amphotericin B by checkerboard microtiter test; format: functional; outline: as §1
Cryptococcus neoformans [14] = assay: Ratio of compound MIC for Cryptococcus neoformans VM-MCMMPI in presence of amphotericin B to compound MIC for Cryptococcus neoformans VM-MCMMPI in absence of amphotericin B by checkerboard microtiter test; format: functional; outline: as §1
[15] = system: Cryptococcus gattii species complex; assay: Ratio of compound MIC for Cryptococcus gattii 135L/03 in presence of fluconazole to compound MIC for Cryptococcus gattii 135L/03 in absence of fluconazole by checkerboard microtiter test; format: functional, Cryptococcus bacillisporus; outline: as §1
[16] = system: Cryptococcus gattii species complex; assay: Antifungal activity against Cryptococcus gattii LMM818 assessed as reduction in cell viability at 3.9 uM after 6 to 72 hrs by MTT assay; format: functional, Cryptococcus bacillisporus
Cryptococcus neoformans [17] = assay: Antifungal activity against Cryptococcus neoformans 5396 assessed as reduction in cell viability at 3.9 uM after 6 to 72 hrs by MTT assay; format: functional
Cryptococcus neoformans [18] = assay: Antifungal activity against Cryptococcus neoformans WP assessed as reduction in cell viability at 3.9 uM after 6 to 72 hrs by MTT assay; format: functional
[19] = system: Cryptococcus gattii species complex; assay: Ratio of compound MIC for Cryptococcus gattii 196L/03 in presence of amphotericin B to compound MIC for Cryptococcus gattii 196L/03 in absence of amphotericin B by checkerboard microtiter test; format: functional, Cryptococcus bacillisporus; outline: as §1
Cryptococcus neoformans [20] = assay: Ratio of compound MIC for Cryptococcus neoformans ATCC 24067 in presence of fluconazole to compound MIC for Cryptococcus neoformans ATCC 24067 in absence of fluconazole by checkerboard microtiter test; format: functional; outline: as §1
[21] = system: Cryptococcus gattii species complex; assay: Antifungal activity against Cryptococcus gattii L24/01 assessed as reduction in cell viability at 3.9 uM after 6 to 72 hrs by MTT assay; format: functional, Cryptococcus bacillisporus
Cryptococcus neoformans [22] = assay: Ratio of compound MIC for Cryptococcus neoformans 5396 in presence of amphotericin B to compound MIC for Cryptococcus neoformans 5396 in absence of amphotericin B by checkerboard microtiter test; format: functional; outline: as §1
Cryptococcus neoformans [23] = assay: Ratio of compound MIC for Cryptococcus neoformans 96806 in presence of amphotericin B to compound MIC for Cryptococcus neoformans 96806 in absence of amphotericin B by checkerboard microtiter test; format: functional; outline: as §1
[24] = system: Cryptococcus gattii species complex; assay: Ratio of compound MIC for Cryptococcus gattii L27/01 in presence of fluconazole to compound MIC for Cryptococcus gattii L27/01 in absence of fluconazole by checkerboard microtiter test; format: functional, Cryptococcus bacillisporus; outline: as §1
Cryptococcus neoformans [25] = assay: Ratio of compound MIC for Cryptococcus neoformans LMM820 in presence of fluconazole to compound MIC for Cryptococcus neoformans LMM820 in absence of fluconazole by checkerboard microtiter test; format: functional; outline: as §1
[26] = system: Cryptococcus gattii species complex; assay: Antifungal activity against Cryptococcus gattii 23/10993 assessed as reduction in cell viability at 1.9 uM after 6 to 72 hrs by MTT assay; format: functional, Cryptococcus bacillisporus
[27] = system: Cryptococcus gattii species complex; assay: Antifungal activity against Cryptococcus gattii 1913ER assessed as reduction in cell viability at 1.9 uM after 6 to 72 hrs by MTT assay; format: functional, Cryptococcus bacillisporus
[28] = system: Cryptococcus gattii species complex; assay: Antifungal activity against Cryptococcus gattii L28/02 assessed as reduction in cell viability at 1.9 uM after 6 to 72 hrs by MTT assay; format: functional, Cryptococcus bacillisporus
[29] = system: Cryptococcus gattii species complex; assay: Antifungal activity against Cryptococcus gattii LMM818 assessed as reduction in cell viability at 1.9 uM after 6 to 72 hrs by MTT assay; format: functional, Cryptococcus bacillisporus
Cryptococcus neoformans [30] = assay: Antifungal activity against Cryptococcus gattii ATCC 24065 assessed as reduction in cell viability at 1.9 uM after 6 to 72 hrs by MTT assay; format: functional, Cryptococcus bacillisporus
[31] = system: Cryptococcus bacillisporus; assay: Antifungal activity against Cryptococcus gattii ATCC 32608 assessed as reduction in cell viability after at 1.9 uM 6 to 72 hrs by MTT assay; format: functional

Compound	Activity [1]	selectivity ratio [2]	fractional inhibitory concentration index (FICI) [3]	fractional inhibitory concentration index (FICI) (Cryptococcus neoformans [5])	fractional inhibitory concentration index (FICI) [6]	fractional inhibitory concentration index (FICI) (Cryptococcus gattii)	fractional inhibitory concentration index (FICI) [7]	fractional inhibitory concentration index (FICI) [9]	fractional inhibitory concentration index (FICI) [10]	fractional inhibitory concentration index (FICI) [11]	fractional inhibitory concentration index (FICI) [12]	fractional inhibitory concentration index (FICI) (Cryptococcus neoformans [13])	fractional inhibitory concentration index (FICI) (Cryptococcus neoformans [14])	fractional inhibitory concentration index (FICI) [15]	fractional inhibitory concentration index (FICI) [19]	fractional inhibitory concentration index (FICI) (Cryptococcus neoformans [20])	fractional inhibitory concentration index (FICI) (Cryptococcus neoformans [22])	fractional inhibitory concentration index (FICI) (Cryptococcus neoformans [23])	fractional inhibitory concentration index (FICI) [24]	fractional inhibitory concentration index (FICI) (Cryptococcus neoformans [25])	other results
OC(Cn1cncn1)(Cn1cncn1)c1ccc(F)cc1F [FLUCONAZOLE]	Active	7.87	–	–	–	–	–	–	–	–	–	–	–	–	–	–	–	–	–	–	–
COc1ccc(-c2csc(N/N=C/C3CCCCC3)n2)cc1	–	25.6	4.38	2.58	2.78	2	2.46	2.18	1.19	2.46	2.28	2.07	2.16	2.71	1.58	3.97	2.07	1.46	1.18	4.59	Activity (Cryptococcus neoformans [4]): 80%; Activity (Cryptococcus neoformans [8]): 80%; Activity [16]: 80%; Activity (Cryptococcus neoformans [17]): 80%; Activity (Cryptococcus neoformans [18]): 80%; Activity [21]: 80%
C(=N\Nc1nc(-c2ccccc2)cs1)/C1CCCCC1	–	–	1.72	2.47	2.58	1.72	2.09	1.34	2.47	1.47	2.47	1.09	1.47	2.47	3.97	3.59	1.15	2.67	4.23	4.24	Activity [26]: 90%; Activity [27]: 90%; Activity [28]: 90%; Activity [29]: 90%; Activity (Cryptococcus neoformans [30]): 90%; Activity [31]: 90%
C[C@@H]1[C@H](O)[C@@H](C)/C=C/C=C/C=C/C=C/C=C/C=C/C=C/[C@H](O[C@@H]2O[C@H](C)[C@@H](O)[C@H](N)[C@@H]2O)C[C@@H]2O[C@](O)(C[C@@H](O)C[C@@H](O)[C@H](O)CC[C@@H](O)C[C@@H](O)CC(=O)O[C@H]1C)C[C@H](O)[C@H]2C(=O)O [AMPHOTERICIN B]	inactive	–	–	–	–	–	–	–	–	–	–	–	–	–	–	–	–	–	–	–	–
COc1ccc(-c2csc(N/N=C(\C)CCO)n2)cc1	inactive	222	2.32	2.58	3.14	2.98	2.47	2.78	2.32	2.28	1.95	1.98	1.58	2.38	9.38	1.92	1.58	2.78	2.14	2.1	Activity [26]: 90%; Activity [27]: 90%; Activity [28]: 90%; Activity [29]: 90%; Activity (Cryptococcus neoformans [30]): 90%; Activity [31]: 90%
c1ccc(-c2csc(NN=C3CCCC3)n2)cc1	–	–	3.45	3.06	1.7	1.2	2.45	2.66	1.59	4.23	1.84	2.22	2.66	2.45	1.46	4.46	4.86	2.46	1.45	4.46	Activity (Cryptococcus neoformans [4]): 80%; Activity (Cryptococcus neoformans [8]): 80%; Activity [16]: 80%; Activity (Cryptococcus neoformans [17]): 80%; Activity (Cryptococcus neoformans [18]): 80%; Activity [21]: 80%

Source: ChEMBL document CHEMBL3616437, “Thiazole compounds with activity against Cryptococcus gattii and Cryptococcus neoformans in vitro” (Eur J Med Chem, 2015)
